Measured values of several laboratories.
Protocols differ between the studies behind these lines.
Target: Serine/threonine-protein kinase BRSK1 (BRSK1, Homo sapiens, UniProt Q8TDC3)
Residues used in one study (Q8TDC3 1-778): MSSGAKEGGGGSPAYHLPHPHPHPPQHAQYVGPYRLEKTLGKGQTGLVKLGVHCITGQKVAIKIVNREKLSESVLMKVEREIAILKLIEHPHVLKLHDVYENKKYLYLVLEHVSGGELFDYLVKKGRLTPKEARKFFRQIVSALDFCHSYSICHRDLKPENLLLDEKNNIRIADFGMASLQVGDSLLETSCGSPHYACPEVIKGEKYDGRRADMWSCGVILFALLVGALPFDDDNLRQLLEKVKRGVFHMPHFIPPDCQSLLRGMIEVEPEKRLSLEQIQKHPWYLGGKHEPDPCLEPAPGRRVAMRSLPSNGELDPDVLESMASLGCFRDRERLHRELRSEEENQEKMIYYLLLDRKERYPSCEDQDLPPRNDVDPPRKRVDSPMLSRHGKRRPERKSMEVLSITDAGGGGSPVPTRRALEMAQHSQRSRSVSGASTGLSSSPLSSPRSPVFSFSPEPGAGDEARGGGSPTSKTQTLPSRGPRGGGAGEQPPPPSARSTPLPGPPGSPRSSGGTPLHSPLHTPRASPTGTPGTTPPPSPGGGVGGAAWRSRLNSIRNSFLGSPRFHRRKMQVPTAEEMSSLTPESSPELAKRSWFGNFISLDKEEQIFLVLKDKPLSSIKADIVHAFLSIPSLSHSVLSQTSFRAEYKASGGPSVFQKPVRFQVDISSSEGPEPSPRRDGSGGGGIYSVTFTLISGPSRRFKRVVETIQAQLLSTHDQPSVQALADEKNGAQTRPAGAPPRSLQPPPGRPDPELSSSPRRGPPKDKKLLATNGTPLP

Structure (SMILES)	assay	setting	remaining binding [%]
CN(c1nccc(-c2cnn3ncccc23)n1)C1CC1	binding	1 µM	100
C[C@H](c1cccc(C#N)c1)n1cc(Cl)cc(C(N)=O)c1=N	cell-free assay, competition with immobilised ligand	1 µM	68
CN(C)c1ncc(F)c(-c2cnn3ncccc23)n1	binding	1 µM	87
Nc1ncc2c(n1)-c1c([nH]c3ccc(C#CC4CC4)cc13)CCCC2	binding, competition with immobilised ligand	1 µM	87
COc1ccnn2ncc(-c3ccnc(N(C)C)n3)c12	binding	1 µM	98
O=C(NCC1CCOCC1)c1n[nH]cc1NC(=O)c1c(F)cccc1F	binding, competition with immobilised ligand	1 µM	100
O=C(c1ccc(Nc2ncc(Cl)c(-c3cc4ccccc4s3)n2)cc1)N1CCC(N2CCCC2)CC1	binding, competition with immobilised ligand	1 µM	32
COc1ncc2cc3ccccc3nc2c1C#N	cell-free assay, competition with immobilised ligand	5 µM	89
COc1cnc(Nc2cccc(S(N)(=O)=O)c2)nc1N1CCN(c2ccccc2)C(=O)C1	binding, competition with immobilised ligand	1 µM	100
C[C@H]1CCN(c2nccc(-c3cnn4ncccc34)n2)C1	binding	1 µM	98
Cc1c[nH]c2nccc(Oc3c(F)cc(Nc4cc(Cl)nc(N)n4)cc3F)c12	cell-free assay, competition with immobilised ligand	0.1 µM	96
COc1cnc(Nc2cccc(S(N)(=O)=O)c2)nc1N1CCN(c2ccccc2)CC1	binding, competition with immobilised ligand	1 µM	96
O=C(c1ccc(Nc2ncc(Cl)c(-c3ccc(Cl)s3)n2)cc1)N1CCC(N2CCCC2)CC1	binding, competition with immobilised ligand	1 µM	57
CS(=O)(=O)c1cc(C2(NC(=O)c3cncc4c3cnn4-c3ccc(F)cc3)CC2)ccn1	cell-free assay, competition with immobilised ligand	1 µM	74
C[C@@H](c1ccc(-n2cnc3c(N)ncnc32)cc1)N1CCc2nn(C)c(Cc3ccccc3)c2C1=O	binding, competition with immobilised ligand	0.1 µM	93
F[C@@H]1CCN(c2nccc(-c3cnn4ncccc34)n2)C1	binding	1 µM	100
Cc1nccc(COC(=O)N2C[C@@H]3[C@@H](CNC(=O)c4ccc5[nH]nnc5c4)[C@@H]3C2)n1	cell-free assay, competition with immobilised ligand	1 µM	100
N[C@H]1CCN(c2nccc(-c3cnn4ncccc34)n2)C1	binding	1 µM	81
CN(c1ccnc(CNc2nc(Nc3ccc4c(c3)CC(=O)N4)ncc2C(F)(F)F)n1)S(C)(=O)=O	cell-free assay, competition with immobilised ligand	1 µM	43
O=C(c1ccc(Nc2nccc(-c3cc4ccccc4s3)n2)cc1)N1CCC(N2CCCC2)CC1	binding, competition with immobilised ligand	1 µM	61
O=C(O)[C@@H]1[C@@H](Cn2nnc3ccccc3c2=O)CC[C@H]1C(=O)c1ccc(OCCC2CCOCC2)cc1	cell-free assay, competition with immobilised ligand	1 µM	100
CN(CCCC(F)(F)F)c1nccc(-c2cnn3ncccc23)n1	binding	1 µM	100
